Measurements: paper PMC8906099 (Current Research in Parasitology & Vector-borne Diseases, 2021)
≈ marks a conversion by molar mass, not a printed value. Where two headings read alike, the source gives them in different places.

What was measured:
[1] = test system: trypomastigotes of T. cruzi (Sylvio X10/4 strain); test: Trypanocidal activity against trypomastigotes; type: cell-based; conditions: Trypanosoma cruzi, 72 h, read-out: IC50 ± SD, trypomastigotes
How it was run: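 Sylvio X10/4 trypomastigotes were taken from amastigote culture supernatant and seeded at 1 × 10^6 per well. Test compound was added at 0.19–100 μM (0.1% DMSO), with benznidazole (0.019–10 μM) and DMSO controls. Incubation was 72 h at 37 °C, 5% CO2. Viability was read with resazurin (40 μM in PBS), fluorescence 530/630 nm. IC50 came from sigmoid dose–response fits.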

[2] = test system: amastigotes of T. cruzi Brazil strain; test: Trypanocidal activity against intracellular amastigotes in C2C12 cells; type: cell-based; conditions: Trypanosoma cruzi, C2C12, 72 h, read-out: IC50 ± SD, amastigotes
How it was run: (§1)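 Trypomastigotes from C2C12 co-culture (DMEM, 10% FBS, 25 mM HEPES, pH 7.2) were seeded with C2C12 cells at a 1:15 infection rate. Test compound (0.19–100 μM, 2-fold, 0.1% DMSO) was added at the start. After 72 h at 37 °C, 5% CO2, cells were stained with DAPI 2 h and imaged confocally. Amastigote and host nuclei were told apart by size. IC50 came from sigmoid fits of the infection ratio normalised to controls. Mean ± SD, three experiments in triplicate.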

[3] = test system: amastigotes of T. cruzi CA-I/72 strain; test: as above; type: cell-based; conditions: Trypanosoma cruzi, C2C12, 72 h, read-out: IC50 ± SD, amastigotes
How it was run: as §1

[4] = test system: amastigotes of T. cruzi Sylvio X10/4 strain; test: as above; type: cell-based; conditions: Trypanosoma cruzi, C2C12, 72 h, read-out: IC50 ± SD, amastigotes
How it was run: as §1

[5] = test system: amastigotes of T. cruzi Sylvio X10/7 strain; test: as above; type: cell-based, Trypanosoma cruzi; conditions: Trypanosoma cruzi, C2C12, 72 h, read-out: IC50 ± SD, amastigotes, Sylvio X10/7 strain, 72 h incubation
How it was run: as §1

[6] = test system: intracellular amastigotes of T. cruzi CA-I/72 strain; test: Time-course study against intracellular amastigotes; type: cell-based; conditions: Trypanosoma cruzi, read-out: IC50 ± SD
How it was run: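 CA-I/72 trypomastigotes were incubated with C2C12 cells for 48 h to form intracellular amastigotes. Test compound was then added (0.19–100 μM, 2-fold, 0.1% DMSO), with benznidazole and DMSO controls. Incubation ran 8, 12, 24 or 48 h at 37 °C, 5% CO2. Growth inhibition was read by DAPI high-content imaging. IC50 came from sigmoid fits of the normalised infection ratio. Time trend was tested by linear regression and ANOVA.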

[7] = Time-course cytotoxicity in infected C2C12 cells; type: cell-based, murine; conditions: mouse
How it was run: (§2)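 This uses the CA-I/72 time-course infection format: a 48 h pre-infection of C2C12 cells, then test compound at 0.19–100 μM for 8, 12, 24 or 48 h, with DAPI imaging. Host viability was the total host cell count divided by the mean count of 0.1% DMSO controls. CC50 came from sigmoid fits. SI = CC50/IC50 against amastigotes at the matching time.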

[8] = test system: C2C12 cells infected with intracellular amastigotes of T. cruzi (CA-I/72 strain); test: Time-course cytotoxicity in infected C2C12 cells; type: cell-based, murine; conditions: infected C2C12 vs amastigotes CA-I/72, time-course
How it was run: as §2

[9] = Cytotoxicity in infected C2C12 cells after 72 h; type: cell-based, murine; conditions: mouse
How it was run: (§3)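 C2C12 cells were infected with trypomastigotes (1:15) together with test compound (0.19–100 μM, 0.1% DMSO) for 72 h at 37 °C, 5% CO2. Host nuclei were counted by DAPI high-content imaging. Viability was the cell count relative to the DMSO-control mean. CC50 came from sigmoid fits. SI = CC50/IC50 against intracellular amastigotes of the same strain at 72 h.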

infected C2C12 cells = test: Cytotoxicity in infected C2C12 cells after 72 h; type: cell-based, murine; conditions: 72 h
How it was run: as §3

[10] = Cytotoxicity in non-infected cells; type: cell-based, murine; conditions: mouse, non-infected C2C12 cells
How it was run: (§4)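 Non-infected C2C12 cells (5 × 10^4 per well) were plated for 24 h. Test compound (0.19–100 μM, 2-fold, 0.1% DMSO) was then added for 72 h at 37 °C. Controls were untreated, DMSO 0.4% and Triton 15%. After a PBS wash, MTT (2 mg/ml) was added for 4 h, and absorbance was read at 450 nm (reference 620 nm). CC50 came from sigmoid fits. SI = CC50/IC50 against CA-I/72 amastigotes at 72 h.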

non-infected C2C12 cells = test: Cytotoxicity in non-infected cells; type: cell-based, murine; conditions: non-infected C2C12 CC50 / IC50 amastigotes CA-I/72 strain, 72 h
How it was run: as §4

[11] = Cytotoxicity in non-infected cells; type: cell-based, monkey; conditions: monkey, non-infected LLC-MK2 cells
How it was run: (§5)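 LLC-MK2 monkey kidney cells, grown in RPMI with 10% FBS at 37 °C and 5% CO2, were plated and after 24 h exposed to test compound (0.19–100 μM, 2-fold dilutions, 0.1% DMSO) for 72 h at 37 °C. Controls were untreated cells, 0.4% DMSO and 15% Triton. After a PBS wash, MTT (2 mg/ml) was added for 4 h, and absorbance read at 450/620 nm. SI is CC50 divided by the 72 h CA-I/72 intracellular amastigote IC50.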

[12] = test system: non-infected LLC-MK2 cells; test: Cytotoxicity in non-infected cells; type: cell-based, monkey; conditions: non-infected LLC-MK2 CC50 / IC50 amastigotes CA-I/72 strain, 72 h
How it was run: as §5

[13] = test system: several Streptococcus species; conditions: ref Vieira et al., 2018; cited from earlier work
Trichomonas vaginalis = conditions: ref Carapina da Silva et al., 2019, cited from earlier work
female BALB/c mice = test: Acute oral toxicity test in mice; type: in vivo; conditions: for DA/TA (dead animals/total animals) / Mortality / Signs of toxicity: 14 days
How it was run: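 Six-week-old female BALB/c mice (25–30 g), five per group. Single oral dose of 300 or 1,000 mg/kg test compound in Tween 80/ethanol/water (7:3:90), with a vehicle group. Clinical signs (ataxia, tremor, salivation, ptosis, seizures and others) watched continuously for 1 h, periodically over 24 h, then daily to day 14. Mortality recorded.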

P. falciparum = conditions: ref Aher et al., 2011, cited from earlier work
[14] = C2C12 cells infected with T. cruzi Brazil strain
[15] = C2C12 cells infected with T. cruzi CA-I/72 strain
[16] = C2C12 cells infected with T. cruzi Sylvio X10/4 strain
[17] = C2C12 cells infected with T. cruzi Sylvio X10/7 strain
[18] = infected C2C12, Sylvio X10/4 strain
[19] = infected C2C12, Sylvio X10/7 strain

Structure (SMILES): O=C(/C=C/c1ccccc1)/C=C/c1ccccc1 [DBA 1, (1E,4E)-1,5-diphenylpenta-1,4-dien-3-one]
- IC50 [1]: 41.2 ± 2.25 µM
- IC50 [2]: 21.1 ± 2.51 µM
- IC50 [3]: 4.67 ± 1.96 µM
- IC50 [4]: 34 ± 2.92 µM
- IC50 [5]: 11.7 ± 0.81 µM
- IC50 ([6]; 8 h): > 100 µM
- IC50 ([6]; 12 h): 76.8 ± 1.39 µM
- IC50 ([6]; 24 h): 37.5 ± 1.01 µM
- IC50 ([6]; 48 h): 14.6 ± 1.1 µM
- CC50 at 8 h [7]: 12.2 ± 1.15 µM
- CC50 at 12 h [7]: 2 ± 0.42 µM
- CC50 at 24 h [7]: 0.28 ± 0.04 µM
- CC50 at 48 h [7]: 0.03 ± 0.02 µM
- SI (CC50/IC50) ([8]; 12 h): 0.02
- SI (CC50/IC50) ([8]; 24 h): 0.007
- SI (CC50/IC50) ([8]; 48 h): 0.002
- CC50 at 72 h [9, 14]: 7.32 ± 0.41 µM
- CC50 at 72 h [9, 15]: 5.74 ± 1.95 µM
- CC50 at 72 h [9, 16]: 3.8 ± 0.24 µM
- CC50 at 72 h [9, 17]: 3.29 ± 1 µM
- SI (CC50/IC50) (infected C2C12 cells; infected C2C12, Brazil strain): 0.35
- SI (CC50/IC50) (infected C2C12 cells; infected C2C12, CA-I/72 strain): 1.22
- SI (CC50/IC50) (infected C2C12 cells; [18]): 0.11
- SI (CC50/IC50) (infected C2C12 cells; [19]): 0.28
- CC50 at 72 h [10]: 40.1 ± 1.25 µM
- SI (CC50/IC50) (non-infected C2C12 cells): 8.59
- CC50 at 72 h [11]: 16.6 ± 0.61 µM
- SI (CC50/IC50) [12]: 3.54
- MIC [13]: 100 µg/mL (≈ 427 µM)
- reduction in the parasitic viability (Trichomonas vaginalis; after 24 h incubation): 98.8%
- IC50 (Trichomonas vaginalis): 50 µM

Structure (SMILES): COc1ccc(/C=C/C(=O)/C=C/c2ccc(OC)c(OC)c2)cc1OC [DBA 3, (1E,4E)-1,5-bis-(3,4-dimethoxyphenyl)penta-1,4-dien-3-one]
- IC50 [1]: 11.5 ± 1.36 µM
- IC50 [2]: 3.91 ± 0.25 µM
- IC50 [3]: 1.51 ± 0.42 µM
- IC50 [4]: 9.63 ± 1.58 µM
- IC50 [5]: 4.87 ± 0.05 µM
- IC50 ([6]; 8 h): > 100 µM
- IC50 ([6]; 12 h): 63.3 ± 3.87 µM
- IC50 ([6]; 24 h): 62.1 ± 1.52 µM
- IC50 ([6]; 48 h): 3.72 ± 0.56 µM
- CC50 at 8 h [7]: 29.8 ± 1.32 µM
- CC50 at 12 h [7]: 2.79 ± 0.3 µM
- CC50 at 24 h [7]: 0.21 ± 0.13 µM
- CC50 at 48 h [7]: 0.22 ± 0.17 µM
- SI (CC50/IC50) ([8]; 12 h): 0.04
- SI (CC50/IC50) ([8]; 24 h): 0.003
- SI (CC50/IC50) ([8]; 48 h): 0.05
- CC50 at 72 h [9, 14]: 1.73 ± 0.05 µM
- CC50 at 72 h [9, 15]: 1.62 ± 0.22 µM
- CC50 at 72 h [9, 16]: 1.25 ± 0.02 µM
- CC50 at 72 h [9, 17]: 1.15 ± 0.29 µM
- SI (CC50/IC50) (infected C2C12 cells; infected C2C12, Brazil strain): 0.43
- SI (CC50/IC50) (infected C2C12 cells; infected C2C12, CA-I/72 strain): 1.07
- SI (CC50/IC50) (infected C2C12 cells; [18]): 0.13
- SI (CC50/IC50) (infected C2C12 cells; [19]): 0.23
- CC50 at 72 h [10]: 20.8 ± 0.67 µM
- SI (CC50/IC50) (non-infected C2C12 cells): > 10
- SI (CC50/IC50) (non-infected C2C12 cells; listed as 3): 13.78
- CC50 at 72 h [11]: 11.5 ± 0.34 µM
- SI (CC50/IC50) [12]: 7.62
- Acute toxicity (general signs of toxicity or mortality) (female BALB/c mice; oral doses 300 and 1,000 mg/kg, 14-day period): no toxic effects
- DA/TA (dead animals/total animals) (female BALB/c mice; single oral dose 300 mg/kg): 0/5
- Mortality (female BALB/c mice; single oral dose 300 mg/kg): 0%
- Signs of toxicity (female BALB/c mice; single oral dose 300 mg/kg): None
- DA/TA (dead animals/total animals) (female BALB/c mice; single oral dose 1,000 mg/kg): 0/5
- Mortality (female BALB/c mice; single oral dose 1,000 mg/kg): 0%
- Signs of toxicity (female BALB/c mice; single oral dose 1,000 mg/kg): None
- IC50 (P. falciparum; chloroquine-resistant strain): 1.69 µM
- IC50 (P. falciparum; chloroquine-sensitive strain): 1.97 µM
